# In the library only some 2.5% were active in any assay of this set; here they are far more common.
# NR2E3 ag-1: activates human NR2E3 receptor; CHO-S Gal4-NCOR/VP16-NR2E3 two-hybrid, luciferase; inhibition of corepressor binding, % at 3.98 µM; actives 0.35% (n = 360,000); AID 602229;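 active means inhibition above the mean of all tested compounds plus 3 SD, cut at about 70% in these data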;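 further: 0% = DMSO with NR2E3 transfected cells and 100% = cells lacking NR2E3 construct; higher means lower luciferase signal from less NR2E3 corepressor binding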
# NR2E3 ag-2: activates human photoreceptor nuclear receptor NR2E3; inhibition of corepressor binding, % at 4.78 µM; AID 2300; GST-NR2E3/biotin-RetCOR TR-FRET, 1536-well; actives 0.12% (n = 320,000); Q9Y5X4;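 active means percent inhibition above the cutoff of mean plus 3 SD of all tested compounds, set per screening campaign, cut at about 20% in these data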;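 further: 0% = DMSO wells and 100% = biotin wells as full block of FRET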
#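 System: GST-tagged NR2E3 plus biotinylated RetCOR corepressor; Amount: 1.35 nM GST-tagged NR2E3 final; Dosing: single nominal compound dose of 4.8 µM; Schedule: 5 h incubation at 4 °C; Technique: TR-FRET with europium anti-GST and streptavidin-D2, 340 nm excitation; Controls: biotin wells as high control, 0.6% DMSO wells as low control.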
# MsrA act: activates bovine MsrA enzyme. purified bovine MsrA, absorbance read-out. activation, % at 10.6 µM. actives 0.3% (n = 360,000). AID 602163; in the data active means activation above about 7.5%;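 further: 0% = vehicle and 100% = reference activator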
# MsrA inhibitor: inhibitors of bovine MsrA; purified bovine MsrA, absorbance read-out; inhibition, % at 15.5 µM; actives 0.75% (n = 360,000); AID 651718;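 further: 0% = vehicle wells with enzyme and 100% = reference inhibitor wells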
# NadD inh: blocks S. aureus nicotinate mononucleotide adenylyltransferase. purified NadD enzyme, colorimetric absorbance read-out. actives 0.78% (n = 360,000). inhibition, % at 20 µM; in the data active means inhibition above about 26%
# GalR3 antag: blocks the human galanin receptor 3. O60755. HEK293 GalR3-CNG cAMP membrane potential fluorescence; galR3 body fused to GalR1 C-terminus. inhibition, % at 3 µM. actives 0.44% (n = 360,000). AID 651719;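 active means inhibition above the screen-wide average plus 3 SD, cut at about 13% in these data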;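 further: forskolin and galanin both at EC90 stimulate the cells; cAMP rise reported by CNG channel membrane potential dye signal; 0% = forskolin plus galanin with DMSO and 100% = forskolin alone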
# Target sequence (O60755 1-299 limits assumed): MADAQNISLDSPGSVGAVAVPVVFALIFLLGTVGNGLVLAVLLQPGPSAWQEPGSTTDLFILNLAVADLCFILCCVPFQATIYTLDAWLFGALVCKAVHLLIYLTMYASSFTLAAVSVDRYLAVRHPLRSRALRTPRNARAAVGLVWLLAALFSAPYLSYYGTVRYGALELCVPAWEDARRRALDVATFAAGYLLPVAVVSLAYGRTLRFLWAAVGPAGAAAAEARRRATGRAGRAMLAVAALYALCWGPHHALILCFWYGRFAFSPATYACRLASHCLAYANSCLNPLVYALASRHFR
# MsrA conf: bovine MsrA inhibition, confirmed | actives 41% (n = 2,300) | purified bovine MsrA, absorbance read-out | AID 651822 | inhibition, % at 15.5 µM | shares compounds with MsrA inhibitor;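 further: coupled to thioredoxin reductase with NADPH and selenocystamine and DMSO as substrate; 0% = vehicle only and 100% = full effect of reference inhibitor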
# Starred values were filed as active, the others as inactive; x = no result given. Unless noted, no stated cut-off is given here; in the data, active means inhibition above about 4.5%; inactive means the rest.
SMILES,NR2E3 ag-1,NR2E3 ag-2,MsrA act,MsrA inhibitor,NadD inh,GalR3 antag,MsrA conf
NC1=NC(=O)/C(=C\c2cccnc2)S1,-10,0,-10,2,-8,-4,x
CCN(CC)c1ccc(C=Nc2ccc(C)cc2)c(O)c1,-10,3,-2,6.9*,-5,-5,6.3*
COCCN(C(=O)CC1OC(=O)c2ccccc21)c1c(N)n(Cc2ccccc2)c(=O)[nH]c1=O (stereo not given),-9,0,0,0,-6,-7,x
COc1cc(/C=C2\NC(=S)NC2=O)ccc1OCc1cccc(C(=O)O)c1,-115,-2,-8,5.4*,7,-6,4
Cc1ccccc1-c1nc2sc(C)c(C)c2c(=O)o1,-5,1,0,1,7,2,x
O=CN1CCN(S(=O)(=O)c2ccc(S(=O)(=O)NC3CCCCC3)cc2)CC1,-2,5,-5,0,2,-6,x
COc1cc(/C=N/NC(=O)c2c(C)nnn2-c2nonc2N)ccc1O,16,-1,-11,5.0*,2,-2,4
CC(C)c1ccc(/C=c2\sc3n(c2=O)C(N)=C(C#N)C(c2ccc(C(C)C)cc2)C=3C(N)=O)cc1 (stereo not given),-11,x,-8,0,25,6,x
CCCCn1c(N)c(N(CC(C)C)C(=O)c2ccc(S(=O)(=O)N(CC)c3ccccc3)cc2)c(=O)[nH]c1=O,-17,-2,-3,0,4,-4,x
C=CCn1c(-c2ccccc2)nc(=S)c2c1CC(C)(C)OC2,-12,-2,-4,5.1*,2,-3,4
NC1=NC(=O)/C(=C/c2ccsc2)S1,-21,0,-6,5.7*,-2,-3,4
O=C(/C=C/c1ccco1)Nc1cc(Cl)ccc1C(=O)O,-32,0,-6,6.8*,-5,-5,5.2*
CNC(=O)COC(=O)/C=C/c1ccc(F)cc1,-16,-5,2,1,0,-3,x
COc1cccc(-c2cc(C(=O)Nc3ccncc3)c3ccccc3n2)c1,-5,3,0,1,0,1,x
CC(C)CNC(=O)COC(=O)c1ccccc1SCC(=O)NCC(C)C,-45,3,8,1,-6,-3,x
OCC(O)/C=N/Nc1nc(Nc2ccccc2)nc(Nc2ccccc2)n1 (stereo not given),-17,2,-2,0,-2,-3,x
NC(=S)N/N=C/c1ccc(-c2cccc([N+](=O)[O-])c2)o1,-26,2,-3,5.1*,11,-3,7.6*
Cc1ccc(-n2c(C)cc(/C=N/Nc3ccc([N+](=O)[O-])cn3)c2C)cc1,-30,0,1,1,15,-2,x
Nc1cccc(C#Cc2ccc3c(c2)C(=O)/C(=C/c2ccsc2)O3)c1,-21,x,-2,3,26,5,x
Nc1ccc(-c2nc3ccccc3s2)cn1,-112,1,-3,5.3*,-4,-8,2
O=C(CN1CCN(Cc2ccccc2)CC1)N/N=C\C=C/c1ccco1,1,4,-14,6.9*,0,-7,5.5*
O=C(Nc1nnc([C@@H]2C[C@H](O)[C@@H](CO)O2)s1)Nc1ccc(F)cc1F,-22,x,-1,2,-4,-6,x
Cn1c(O)c(N=NC(=O)CNC(=O)c2cccnc2)c2ccccc21,-35,-5,-2,4.7*,-5,3,2
Cc1ccccc1NC(=O)Nc1nnc(CC(=O)NCc2ccccc2)s1,-8,-3,-7,1,5,-7,x
Cc1cc(NC(=O)CSc2nnc(-c3ccc(O)cc3)o2)no1,2,3,0,2,-3,-1,x
C/C(N)=C(/C#N)C(=O)CSc1nn(-c2ccc(Cl)cc2)c(=S)s1,-56,-7,-5,21*,-5,-3,14*
Cc1cc(-c2nc3ccccc3s2)ccc1N,-170,x,-3,4.7*,0,-7,3
